# Reference: ChEMBL document CHEMBL2424622, “Development of amino-pyrimidine inhibitors of c-Jun N-terminal kinase (JNK): kinase profiling guided optimization of a 1,2,3-benzotriazole lead” (Bioorg Med Chem Lett, 2013)
# Experiments:
# [1] = biological target: Serine/threonine-protein kinase SIK2 (Homo sapiens) (UniProt Q9H0K1); test: Competitive binding affinity to SNF1LK2 (unknown origin) at 10 uM in presence of ATP relative to control
# [2] = system: T1, Receptor-type tyrosine-protein kinase FLT3 (Homo sapiens), P36888 [N841I]; test: Competitive binding affinity to FLT3 N841I mutant (unknown origin) at 10 uM in presence of ATP relative to control
# T1 sequence (whole entry): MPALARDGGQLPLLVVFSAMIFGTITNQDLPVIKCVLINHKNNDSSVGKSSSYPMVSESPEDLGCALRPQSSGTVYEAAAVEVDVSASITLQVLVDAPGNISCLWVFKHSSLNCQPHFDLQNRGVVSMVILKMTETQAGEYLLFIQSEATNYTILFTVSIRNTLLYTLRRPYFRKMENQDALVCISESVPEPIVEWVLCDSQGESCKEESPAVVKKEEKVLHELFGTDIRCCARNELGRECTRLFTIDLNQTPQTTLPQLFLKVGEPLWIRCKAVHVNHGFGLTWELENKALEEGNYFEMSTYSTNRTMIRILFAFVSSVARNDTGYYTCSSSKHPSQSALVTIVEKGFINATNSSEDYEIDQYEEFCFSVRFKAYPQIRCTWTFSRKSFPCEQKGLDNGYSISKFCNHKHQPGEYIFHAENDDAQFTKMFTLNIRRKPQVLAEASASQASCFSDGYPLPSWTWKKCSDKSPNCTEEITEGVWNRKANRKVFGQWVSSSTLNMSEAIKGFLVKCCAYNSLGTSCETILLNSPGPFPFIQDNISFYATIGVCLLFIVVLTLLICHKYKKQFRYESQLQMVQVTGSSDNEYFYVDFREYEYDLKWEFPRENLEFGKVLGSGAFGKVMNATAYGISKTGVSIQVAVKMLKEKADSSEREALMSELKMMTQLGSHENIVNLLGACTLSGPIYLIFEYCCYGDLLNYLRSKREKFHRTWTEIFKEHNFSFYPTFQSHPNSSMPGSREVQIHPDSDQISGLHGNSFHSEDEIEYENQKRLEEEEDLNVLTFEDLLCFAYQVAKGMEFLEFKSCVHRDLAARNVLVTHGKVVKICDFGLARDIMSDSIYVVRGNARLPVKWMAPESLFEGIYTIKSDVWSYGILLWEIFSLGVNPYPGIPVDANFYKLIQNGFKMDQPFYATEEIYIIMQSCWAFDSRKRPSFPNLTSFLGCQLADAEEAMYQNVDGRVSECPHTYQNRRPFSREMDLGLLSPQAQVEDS
# [3] = biological target: T2, Serine/threonine-protein kinase 4 (Homo sapiens) (UniProt Q13043); test: Competitive binding affinity to MST1 (unknown origin) at 10 uM in presence of ATP relative to control
# T2 sequence (whole entry): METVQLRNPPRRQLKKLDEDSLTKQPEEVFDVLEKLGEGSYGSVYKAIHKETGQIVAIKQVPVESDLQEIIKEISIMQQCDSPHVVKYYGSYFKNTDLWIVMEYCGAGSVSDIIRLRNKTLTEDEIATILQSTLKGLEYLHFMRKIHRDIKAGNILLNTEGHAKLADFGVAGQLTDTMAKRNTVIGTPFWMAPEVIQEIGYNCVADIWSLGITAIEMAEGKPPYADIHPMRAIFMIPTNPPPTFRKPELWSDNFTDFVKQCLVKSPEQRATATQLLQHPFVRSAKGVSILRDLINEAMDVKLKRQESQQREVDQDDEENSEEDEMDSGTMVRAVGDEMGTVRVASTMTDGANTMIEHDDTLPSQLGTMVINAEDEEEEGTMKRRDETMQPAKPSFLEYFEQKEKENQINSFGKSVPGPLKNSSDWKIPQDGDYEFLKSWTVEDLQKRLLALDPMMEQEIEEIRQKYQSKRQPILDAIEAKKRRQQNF
# [4] = system: Phosphatidylinositol 4,5-bisphosphate 3-kinase catalytic subunit alpha isoform (Homo sapiens), P42336 [E545K]; test: Competitive binding affinity to PIK3CA E545K mutant (unknown origin) at 10 uM in presence of ATP relative to control
# [5] = system: Epidermal growth factor receptor (Homo sapiens), P00533 [L861Q]; test: Competitive binding affinity to EGFR L861Q mutant (unknown origin) at 10 uM in presence of ATP relative to control
# Procedure, shortened: (§1)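 In vitro ATP-site competition binding assay, part of profiling against a diverse panel of 128 kinases. Each compound was tested at a single concentration of 10 µM. Kinome selectivity was summarized as S15 selectivity scores.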
# [6] = system: Epidermal growth factor receptor (Homo sapiens), P00533 [G719S]; test: Competitive binding affinity to EGFR G719S mutant (unknown origin) at 10 uM in presence of ATP relative to control; procedure, shortened: as §1
# [7] = biological target: T3, Calcium/calmodulin-dependent protein kinase type IV (Homo sapiens) (UniProt Q16566); test: Competitive binding affinity to CAMK4 (unknown origin) at 10 uM in presence of ATP relative to control
# T3 sequence (whole entry): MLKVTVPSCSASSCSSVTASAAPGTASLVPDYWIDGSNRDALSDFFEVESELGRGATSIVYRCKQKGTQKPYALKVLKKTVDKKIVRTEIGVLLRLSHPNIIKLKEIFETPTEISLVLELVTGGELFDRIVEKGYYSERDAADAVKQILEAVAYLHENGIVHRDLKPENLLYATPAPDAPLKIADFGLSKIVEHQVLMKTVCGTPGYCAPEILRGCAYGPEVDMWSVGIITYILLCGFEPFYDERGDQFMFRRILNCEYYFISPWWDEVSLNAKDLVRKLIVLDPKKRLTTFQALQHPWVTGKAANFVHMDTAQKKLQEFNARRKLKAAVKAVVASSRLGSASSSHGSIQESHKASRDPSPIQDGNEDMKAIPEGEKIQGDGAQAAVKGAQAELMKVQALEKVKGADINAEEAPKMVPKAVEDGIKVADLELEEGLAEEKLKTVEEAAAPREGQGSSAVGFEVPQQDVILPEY
# [8] = biological target: T4, Serine/threonine-protein kinase 17A (Homo sapiens) (UniProt Q9UEE5); test: Competitive binding affinity to STK17A (unknown origin) at 10 uM in presence of ATP relative to control
# T4 sequence (whole entry): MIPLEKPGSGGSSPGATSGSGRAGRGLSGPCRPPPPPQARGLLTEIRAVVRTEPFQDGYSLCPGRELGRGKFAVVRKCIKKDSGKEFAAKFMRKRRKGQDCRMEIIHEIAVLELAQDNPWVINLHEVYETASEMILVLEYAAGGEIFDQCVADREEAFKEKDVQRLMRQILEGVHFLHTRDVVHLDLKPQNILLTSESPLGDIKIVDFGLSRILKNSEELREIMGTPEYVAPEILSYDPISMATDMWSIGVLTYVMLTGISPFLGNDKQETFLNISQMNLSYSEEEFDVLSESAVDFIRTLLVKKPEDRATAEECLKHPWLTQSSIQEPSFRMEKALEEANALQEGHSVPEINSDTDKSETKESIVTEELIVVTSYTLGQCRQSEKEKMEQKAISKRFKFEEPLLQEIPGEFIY
# Epidermal growth factor receptor (Homo sapiens), P00533 [L861Q], sequence (P00533 whole entry L861Q): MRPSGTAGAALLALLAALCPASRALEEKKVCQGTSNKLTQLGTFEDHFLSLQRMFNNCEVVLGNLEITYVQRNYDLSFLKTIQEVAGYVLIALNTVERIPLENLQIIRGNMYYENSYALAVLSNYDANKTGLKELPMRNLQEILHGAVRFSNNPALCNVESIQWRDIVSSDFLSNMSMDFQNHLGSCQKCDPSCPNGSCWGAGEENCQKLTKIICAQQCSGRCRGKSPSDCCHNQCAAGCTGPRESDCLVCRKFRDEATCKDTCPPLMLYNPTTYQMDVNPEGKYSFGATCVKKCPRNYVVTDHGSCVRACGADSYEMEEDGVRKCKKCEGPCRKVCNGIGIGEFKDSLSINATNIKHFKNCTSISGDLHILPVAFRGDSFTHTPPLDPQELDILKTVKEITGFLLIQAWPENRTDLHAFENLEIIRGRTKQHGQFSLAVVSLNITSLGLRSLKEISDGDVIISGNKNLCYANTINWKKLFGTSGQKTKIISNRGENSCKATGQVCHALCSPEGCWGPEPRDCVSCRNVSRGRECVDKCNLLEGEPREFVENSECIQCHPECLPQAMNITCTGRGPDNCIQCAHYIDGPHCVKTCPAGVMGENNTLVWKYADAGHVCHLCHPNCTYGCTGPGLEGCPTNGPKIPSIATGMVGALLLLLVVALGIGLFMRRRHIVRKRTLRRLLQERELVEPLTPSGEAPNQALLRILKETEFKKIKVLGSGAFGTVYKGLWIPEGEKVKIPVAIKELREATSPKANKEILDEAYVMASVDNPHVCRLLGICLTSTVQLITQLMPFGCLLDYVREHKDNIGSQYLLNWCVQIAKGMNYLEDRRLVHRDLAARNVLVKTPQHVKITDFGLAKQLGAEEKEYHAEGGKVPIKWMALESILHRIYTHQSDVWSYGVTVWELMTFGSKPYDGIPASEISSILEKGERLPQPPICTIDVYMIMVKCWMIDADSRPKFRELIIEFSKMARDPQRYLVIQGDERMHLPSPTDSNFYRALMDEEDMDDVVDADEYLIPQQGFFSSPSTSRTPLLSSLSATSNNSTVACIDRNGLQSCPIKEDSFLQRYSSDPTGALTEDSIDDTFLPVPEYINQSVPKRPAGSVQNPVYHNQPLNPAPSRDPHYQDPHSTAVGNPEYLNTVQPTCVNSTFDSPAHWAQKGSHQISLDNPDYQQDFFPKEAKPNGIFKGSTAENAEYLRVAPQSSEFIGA
# Serine/threonine-protein kinase SIK2 (Homo sapiens), sequence (Q9H0K1 whole entry, looked up): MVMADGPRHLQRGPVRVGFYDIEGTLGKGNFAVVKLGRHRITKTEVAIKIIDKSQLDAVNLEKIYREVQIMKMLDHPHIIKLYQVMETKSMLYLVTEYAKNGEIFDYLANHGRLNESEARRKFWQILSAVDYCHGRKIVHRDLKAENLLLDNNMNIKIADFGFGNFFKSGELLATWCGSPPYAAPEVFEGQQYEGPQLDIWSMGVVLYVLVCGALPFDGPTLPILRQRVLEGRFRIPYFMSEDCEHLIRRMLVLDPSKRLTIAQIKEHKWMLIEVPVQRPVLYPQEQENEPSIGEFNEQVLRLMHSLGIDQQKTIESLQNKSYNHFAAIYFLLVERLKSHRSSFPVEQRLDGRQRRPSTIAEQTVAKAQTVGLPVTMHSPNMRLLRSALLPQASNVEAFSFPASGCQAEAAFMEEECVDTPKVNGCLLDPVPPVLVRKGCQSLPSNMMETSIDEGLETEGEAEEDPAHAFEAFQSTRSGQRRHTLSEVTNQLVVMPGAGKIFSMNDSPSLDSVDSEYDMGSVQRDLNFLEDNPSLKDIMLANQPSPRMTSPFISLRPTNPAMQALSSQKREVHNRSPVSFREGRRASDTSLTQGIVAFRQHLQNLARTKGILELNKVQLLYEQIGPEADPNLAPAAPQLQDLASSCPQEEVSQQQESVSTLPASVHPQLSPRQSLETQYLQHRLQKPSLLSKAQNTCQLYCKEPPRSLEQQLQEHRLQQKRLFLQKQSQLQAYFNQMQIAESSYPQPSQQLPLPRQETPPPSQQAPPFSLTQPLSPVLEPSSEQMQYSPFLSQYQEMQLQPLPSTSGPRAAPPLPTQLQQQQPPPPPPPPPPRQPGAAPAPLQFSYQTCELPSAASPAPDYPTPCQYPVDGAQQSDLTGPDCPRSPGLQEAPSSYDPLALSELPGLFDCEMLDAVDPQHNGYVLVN
# Phosphatidylinositol 4,5-bisphosphate 3-kinase catalytic subunit alpha isoform (Homo sapiens), P42336 [E545K], sequence (P42336 whole entry E545K, canonical isoform): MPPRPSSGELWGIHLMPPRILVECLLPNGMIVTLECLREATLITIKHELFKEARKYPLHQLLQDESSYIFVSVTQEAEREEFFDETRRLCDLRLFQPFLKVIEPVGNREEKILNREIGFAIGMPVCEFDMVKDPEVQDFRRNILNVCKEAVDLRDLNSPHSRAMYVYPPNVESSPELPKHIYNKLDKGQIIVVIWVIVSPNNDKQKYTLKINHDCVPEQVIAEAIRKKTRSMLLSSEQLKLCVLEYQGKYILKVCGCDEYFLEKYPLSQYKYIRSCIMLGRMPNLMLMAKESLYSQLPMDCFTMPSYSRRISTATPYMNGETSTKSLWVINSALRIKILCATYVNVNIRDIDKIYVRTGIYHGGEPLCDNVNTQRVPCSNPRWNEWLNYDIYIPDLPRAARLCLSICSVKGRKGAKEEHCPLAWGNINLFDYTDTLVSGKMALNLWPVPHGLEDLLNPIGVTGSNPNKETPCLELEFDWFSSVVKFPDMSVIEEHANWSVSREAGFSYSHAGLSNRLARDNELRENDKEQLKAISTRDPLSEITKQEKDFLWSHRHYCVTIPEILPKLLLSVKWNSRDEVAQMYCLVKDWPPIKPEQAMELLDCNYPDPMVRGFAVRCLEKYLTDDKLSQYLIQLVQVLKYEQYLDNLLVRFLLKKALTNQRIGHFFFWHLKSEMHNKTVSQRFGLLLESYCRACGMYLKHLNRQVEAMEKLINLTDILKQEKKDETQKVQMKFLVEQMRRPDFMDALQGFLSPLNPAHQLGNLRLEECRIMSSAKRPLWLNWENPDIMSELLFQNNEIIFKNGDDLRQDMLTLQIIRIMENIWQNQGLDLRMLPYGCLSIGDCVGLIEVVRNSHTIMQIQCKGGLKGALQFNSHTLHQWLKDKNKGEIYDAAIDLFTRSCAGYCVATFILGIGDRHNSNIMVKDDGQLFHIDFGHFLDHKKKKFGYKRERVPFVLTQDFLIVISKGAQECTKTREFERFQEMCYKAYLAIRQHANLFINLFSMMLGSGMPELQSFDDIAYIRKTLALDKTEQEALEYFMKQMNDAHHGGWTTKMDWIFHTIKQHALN
# Epidermal growth factor receptor (Homo sapiens), P00533 [G719S], sequence (P00533 whole entry G719S): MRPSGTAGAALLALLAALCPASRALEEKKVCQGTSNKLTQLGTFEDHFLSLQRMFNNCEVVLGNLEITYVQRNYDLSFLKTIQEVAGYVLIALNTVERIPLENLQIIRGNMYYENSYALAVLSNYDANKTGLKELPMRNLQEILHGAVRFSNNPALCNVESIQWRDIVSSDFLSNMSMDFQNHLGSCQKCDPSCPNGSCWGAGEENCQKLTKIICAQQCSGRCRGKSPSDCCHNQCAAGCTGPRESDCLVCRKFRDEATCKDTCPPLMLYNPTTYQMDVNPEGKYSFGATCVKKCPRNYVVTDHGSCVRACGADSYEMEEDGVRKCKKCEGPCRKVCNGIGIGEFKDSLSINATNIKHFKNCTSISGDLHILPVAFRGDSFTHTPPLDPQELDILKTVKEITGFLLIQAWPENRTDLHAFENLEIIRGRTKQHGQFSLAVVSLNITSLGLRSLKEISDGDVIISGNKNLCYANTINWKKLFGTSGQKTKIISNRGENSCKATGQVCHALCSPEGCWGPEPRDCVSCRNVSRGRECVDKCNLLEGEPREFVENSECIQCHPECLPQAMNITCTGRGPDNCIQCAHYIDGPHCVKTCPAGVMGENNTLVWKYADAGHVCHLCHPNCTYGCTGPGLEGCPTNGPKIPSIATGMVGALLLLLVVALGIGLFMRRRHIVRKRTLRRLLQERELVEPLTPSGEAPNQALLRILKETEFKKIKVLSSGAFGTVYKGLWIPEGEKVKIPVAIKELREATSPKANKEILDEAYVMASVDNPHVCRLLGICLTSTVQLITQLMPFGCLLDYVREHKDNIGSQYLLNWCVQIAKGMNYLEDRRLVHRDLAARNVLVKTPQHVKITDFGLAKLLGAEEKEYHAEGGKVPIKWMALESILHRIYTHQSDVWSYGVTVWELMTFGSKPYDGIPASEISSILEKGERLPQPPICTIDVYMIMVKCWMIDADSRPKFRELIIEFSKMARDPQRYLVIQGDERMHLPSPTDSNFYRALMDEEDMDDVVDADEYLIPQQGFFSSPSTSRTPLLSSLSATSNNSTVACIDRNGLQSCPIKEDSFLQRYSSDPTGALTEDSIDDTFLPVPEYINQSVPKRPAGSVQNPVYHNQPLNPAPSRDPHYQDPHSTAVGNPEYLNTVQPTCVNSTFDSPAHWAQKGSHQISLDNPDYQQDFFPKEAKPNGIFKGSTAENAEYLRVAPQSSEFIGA
SMILES,inhibition [1] [%],inhibition [2] [%],inhibition [3] [%],inhibition [4] [%],inhibition [5] [%],inhibition [6] [%],inhibition [7] [%],inhibition [8] [%]
O[C@H]1CC[C@H](Nc2nccc(-n3nnc4ccccc43)n2)CC1,73,98,< 50,88,< 50,< 50,72,–
O[C@H]1CC[C@H](Nc2nccc(-n3ncc4ccccc43)n2)CC1,< 50,97,< 50,82,< 50,< 50,< 50,–
O[C@H]1CC[C@H](Nc2nccc(-c3n[nH]c4ccccc34)n2)CC1,–,100,–,–,< 50,< 50,–,100
O[C@H]1CC[C@H](Nc2nccc(-n3ccc4ccccc43)n2)CC1,< 50,< 50,< 50,< 50,< 50,< 50,< 50,–
O=C([C@H]1CC[C@H](Nc2nccc(-n3nnc4ccccc43)n2)CC1)N1CCOCC1,–,–,–,–,–,–,–,97
N[C@H]1CC[C@H](Nc2nccc(-n3nnc4ccccc43)n2)CC1,–,–,–,–,–,–,–,100
